Experimental data published in ChEMBL document CHEMBL4823291, “Discovery of 5,6,7,8-tetrahydropyrido[3,4-d]pyrimidine derivatives as novel selective Axl inhibitors” (Bioorg Med Chem Lett, 2021).

Experiments:
[1] = molecular target: CYP2C19 (Homo sapiens, UniProt P33261); assay: Time dependent inhibition of CYP2C19 in human liver microsomes assessed as enzyme remaining activity using cocktail of probe CYP as substrate at 50 uM; assay type: ADME; conditions: probe cocktail of CYP probe substrates, read-out: Activity
How it was run: (§1)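 Time-dependent CYP inhibition in human liver microsomes, with test compound at 50 µM and a cocktail of probe CYP substrates.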

[2] = AUC (0 to 24 hrs) in CAnN.Cg-Foxnlnu/CrlCrlj mouse plasma at 100 mg/kg, po single dose measured up to 24 hrs by liquid chromatography tandem mass spectrometry; assay type: ADME, organism-based; design: route oral, dose 100 mg/kg, time <=24
[3] = molecular target: T1, CYP2C8 (Homo sapiens, UniProt P10632); assay: Time dependent inhibition of CYP2C8 in human liver microsomes assessed as enzyme remaining activity using cocktail of probe CYP as substrate at 50 uM; assay type: ADME; conditions: probe cocktail of CYP probe substrates, read-out: Activity; how it was run: as §1
T1 sequence (P10632 whole entry): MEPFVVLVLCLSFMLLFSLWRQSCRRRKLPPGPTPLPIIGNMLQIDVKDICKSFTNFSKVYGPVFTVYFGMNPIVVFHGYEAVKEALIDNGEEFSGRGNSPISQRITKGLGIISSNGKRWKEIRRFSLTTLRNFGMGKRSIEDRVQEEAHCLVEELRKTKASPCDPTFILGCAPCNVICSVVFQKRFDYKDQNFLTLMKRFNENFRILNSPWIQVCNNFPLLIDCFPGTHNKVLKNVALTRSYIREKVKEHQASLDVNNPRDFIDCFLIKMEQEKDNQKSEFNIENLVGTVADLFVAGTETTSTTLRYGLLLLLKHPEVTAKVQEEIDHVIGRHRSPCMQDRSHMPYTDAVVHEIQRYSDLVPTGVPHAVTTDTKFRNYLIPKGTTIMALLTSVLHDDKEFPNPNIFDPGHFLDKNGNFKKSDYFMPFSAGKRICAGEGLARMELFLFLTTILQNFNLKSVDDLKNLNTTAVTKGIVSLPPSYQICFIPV

[4] = molecular target: T2, Tyrosine-protein kinase receptor UFO (Mus musculus, UniProt Q00993); assay: Inhibition of Axl in mouse BaF3 cells; assay type: cell-based
T2 sequence (Q00993 whole entry): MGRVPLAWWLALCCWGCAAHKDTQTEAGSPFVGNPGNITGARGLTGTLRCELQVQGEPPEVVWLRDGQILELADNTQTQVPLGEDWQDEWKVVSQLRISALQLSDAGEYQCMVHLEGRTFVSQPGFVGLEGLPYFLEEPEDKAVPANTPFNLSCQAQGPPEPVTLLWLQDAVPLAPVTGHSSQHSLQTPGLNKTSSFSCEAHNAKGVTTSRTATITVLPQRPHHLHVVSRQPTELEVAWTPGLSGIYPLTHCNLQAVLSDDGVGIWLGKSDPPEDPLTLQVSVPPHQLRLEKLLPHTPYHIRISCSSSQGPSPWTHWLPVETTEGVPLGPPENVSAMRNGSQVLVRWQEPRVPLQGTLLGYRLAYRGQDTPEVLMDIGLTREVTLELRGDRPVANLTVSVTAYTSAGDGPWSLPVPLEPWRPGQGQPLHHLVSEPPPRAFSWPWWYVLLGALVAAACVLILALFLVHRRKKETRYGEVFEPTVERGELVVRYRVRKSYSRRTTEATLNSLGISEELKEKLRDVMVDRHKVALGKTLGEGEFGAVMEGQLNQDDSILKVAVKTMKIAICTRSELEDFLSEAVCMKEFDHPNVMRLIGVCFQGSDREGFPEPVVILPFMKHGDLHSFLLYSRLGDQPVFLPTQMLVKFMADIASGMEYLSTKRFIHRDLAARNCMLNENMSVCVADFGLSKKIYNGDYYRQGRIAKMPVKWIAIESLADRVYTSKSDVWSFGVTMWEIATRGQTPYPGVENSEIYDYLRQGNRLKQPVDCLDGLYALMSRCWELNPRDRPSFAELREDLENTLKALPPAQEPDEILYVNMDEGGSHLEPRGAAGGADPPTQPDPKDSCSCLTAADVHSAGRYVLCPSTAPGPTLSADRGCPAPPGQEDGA

[5] = molecular target: T3, Tyrosine-protein kinase Mer (Mus musculus, UniProt Q60805); assay: Inhibition of Mer in mouse BaF3 cells; assay type: cell-based
T3 sequence (Q60805 whole entry): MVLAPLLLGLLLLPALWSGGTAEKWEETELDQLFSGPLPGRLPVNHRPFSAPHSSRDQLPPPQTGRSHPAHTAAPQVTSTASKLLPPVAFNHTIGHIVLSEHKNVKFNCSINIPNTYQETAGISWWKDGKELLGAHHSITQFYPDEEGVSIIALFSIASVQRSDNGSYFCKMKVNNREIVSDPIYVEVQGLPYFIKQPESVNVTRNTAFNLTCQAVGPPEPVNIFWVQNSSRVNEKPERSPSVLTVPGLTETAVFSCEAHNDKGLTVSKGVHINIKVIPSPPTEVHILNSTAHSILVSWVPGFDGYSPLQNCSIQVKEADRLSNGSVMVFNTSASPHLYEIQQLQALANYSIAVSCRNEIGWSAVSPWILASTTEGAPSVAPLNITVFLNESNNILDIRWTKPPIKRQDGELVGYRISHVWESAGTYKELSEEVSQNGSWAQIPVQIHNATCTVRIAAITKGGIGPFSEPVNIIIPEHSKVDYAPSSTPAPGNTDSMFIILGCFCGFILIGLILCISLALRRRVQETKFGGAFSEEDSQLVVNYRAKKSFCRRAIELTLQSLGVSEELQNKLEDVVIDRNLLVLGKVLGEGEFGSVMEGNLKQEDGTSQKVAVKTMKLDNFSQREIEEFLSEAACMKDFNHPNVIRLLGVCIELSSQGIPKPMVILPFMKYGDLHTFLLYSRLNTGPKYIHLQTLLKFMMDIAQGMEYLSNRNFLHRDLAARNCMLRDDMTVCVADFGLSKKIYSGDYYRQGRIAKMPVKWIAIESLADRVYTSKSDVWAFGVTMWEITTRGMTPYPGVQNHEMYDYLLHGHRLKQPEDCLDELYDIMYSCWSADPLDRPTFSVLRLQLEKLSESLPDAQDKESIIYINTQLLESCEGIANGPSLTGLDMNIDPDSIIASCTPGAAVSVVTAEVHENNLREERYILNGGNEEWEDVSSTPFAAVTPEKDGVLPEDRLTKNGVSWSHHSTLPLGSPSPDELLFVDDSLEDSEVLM

[6] = organism: Homo sapiens; assay: Ratio of IC50 for Mer (unknown origin) to IC50 for Axl (unknown origin)
[7] = AUC (0 to 24 hrs) in CAnN.Cg-Foxnlnu/CrlCrlj mouse plasma at 50 mg/kg, po single dose measured up to 24 hrs by liquid chromatography tandem mass spectrometry; assay type: ADME, organism-based; design: route oral, dose 50 mg/kg, time <=24
[8] = AUC (0 to 24 hrs) in CAnN.Cg-Foxnlnu/CrlCrlj mouse plasma at 25 mg/kg, po single dose measured up to 24 hrs by liquid chromatography tandem mass spectrometry; assay type: ADME, organism-based; design: route oral, dose 25 mg/kg, time <=24
[9] = Tmax in CAnN.Cg-Foxnlnu/CrlCrlj mouse plasma at 25 mg/kg, po single dose measured up to 24 hrs by liquid chromatography tandem mass spectrometry; assay type: ADME, organism-based
[10] = Permeability of compound by PAMPA assay; assay type: ADME; conditions: read-out: permeability

Sequence of CYP2C19 (P33261 whole entry): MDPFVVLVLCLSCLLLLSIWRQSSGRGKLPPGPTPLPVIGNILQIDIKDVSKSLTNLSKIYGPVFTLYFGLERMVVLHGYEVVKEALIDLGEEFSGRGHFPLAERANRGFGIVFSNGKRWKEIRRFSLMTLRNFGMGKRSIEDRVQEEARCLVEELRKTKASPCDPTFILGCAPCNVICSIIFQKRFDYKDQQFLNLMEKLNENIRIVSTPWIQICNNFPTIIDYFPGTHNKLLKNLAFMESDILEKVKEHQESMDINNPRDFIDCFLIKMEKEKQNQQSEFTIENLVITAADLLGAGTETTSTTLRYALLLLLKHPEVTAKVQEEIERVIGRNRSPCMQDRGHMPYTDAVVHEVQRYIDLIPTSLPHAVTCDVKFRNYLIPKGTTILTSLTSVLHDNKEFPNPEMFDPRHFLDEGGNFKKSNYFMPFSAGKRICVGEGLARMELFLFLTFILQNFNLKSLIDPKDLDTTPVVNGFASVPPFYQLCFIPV

activity at 50 µM [1]: 89%
AUC(0-t) [2]: 110000 ng·h/mL
activity at 50 µM [3]: 84%
IC50 [4]: 28 nM
IC50 [5]: 180 nM
Ratio IC50 [6]: 37
AUC(0-t) [7]: 56700 ng·h/mL
AUC(0-t) [8]: 22900 ng·h/mL
Tmax [9]: 2 h
Papp [10]: 0.91 ×10⁻⁶ cm/s
Compound: Cc1ccc(-n2c(=O)c(C(=O)Nc3ccc(Oc4ncnc5c4CCN(CC4CCN(C)CC4)C5)c(F)c3)cn(C3CCCC3)c2=O)nc1
